Test system: HEK-293T
Test: Multiplex assay against HEK293T
Type: toxicity, cell-based
Conditions: human
Summary of the method: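 At seeding, live cells were stained with Hoechst33342, BioTracker Green Microtubule Cytoskeleton Dye, MitoTracker Red and Annexin V Alexa Fluor 680. After compound addition they were imaged on a CQ1 microscope at 37°C and 5% CO2, and CellPathfinder machine-learning gating sorted them into Hoechst high-intensity objects or normal cells, with normal cells further split into healthy, pyknosed or fragmented nuclei and pyknosed cells into mitotic or apoptotic. Tubulin, mitochondrial-mass and membrane-permeability phenotypes are given as per cents of cells with healthy nuclei.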

[1] = 12 h, 1 µM, compound concentration 1 uM, replicate 1
[2] = 12 h, 1 µM, compound concentration 1 uM, replicate 2
[3] = 12 h, 10 µM, compound concentration 10 uM, replicate 1
[4] = 12 h, 10 µM, compound concentration 10 uM, replicate 2
[5] = 24 h, 1 µM, compound concentration 1 uM, replicate 1
[6] = 24 h, 1 µM, compound concentration 1 uM, replicate 2
[7] = 24 h, 10 µM, compound concentration 10 uM, replicate 1
[8] = 24 h, 10 µM, compound concentration 10 uM, replicate 2
[9] = 48 h, 1 µM, compound concentration 1 uM, replicate 1
[10] = 48 h, 1 µM, compound concentration 1 uM, replicate 2
[11] = 48 h, 10 µM, compound concentration 10 uM, replicate 1
[12] = 48 h, 10 µM, compound concentration 10 uM, replicate 2

OCCCNc1cc(-c2ccnc(Nc3cccc(Cl)c3)n2)ccn1
Population Apoptotic (%) [1]: 66%
Population Fragmented Nuclei (%) [1]: 9%
Population Healthy Nuclei (%) [1]: 66%
Population Hoechst High Intensity Objects (%) [1]: 14%
Population Membrane Permeable-Phenotype (%) [1]: 0%
Population Mitochondria Different-Phenotype (%) [1]: 82%
Population Mitotic Cells (%) [1]: 33%
Population Normal (%) [1]: 85%
Population Pyknosed Nuclei (%) [1]: 24%
Population Tubulin-Different-Phenotype (%) [1]: 75%
Total Cell Count [1]: 204
Population Apoptotic (%) [2]: 65%
Population Fragmented Nuclei (%) [2]: 8%
Population Healthy Nuclei (%) [2]: 74%
Population Hoechst High Intensity Objects (%) [2]: 11%
Population Mitochondria Different-Phenotype (%) [2]: 88%
Population Mitotic Cells (%) [2]: 34%
Population Normal (%) [2]: 88%
Population Pyknosed Nuclei (%) [2]: 16%
Population Tubulin-Different-Phenotype (%) [2]: 57%
Total Cell Count [2]: 173
Population Apoptotic (%) [3]: 78%
Population Fragmented Nuclei (%) [3]: 14%
Population Healthy Nuclei (%) [3]: 55%
Population Hoechst High Intensity Objects (%) [3]: 30%
Population Membrane Permeable-Phenotype (%) [3]: 1%
Population Mitochondria Different-Phenotype (%) [3]: 83%
Population Mitotic Cells (%) [3]: 21%
Population Normal (%) [3]: 69%
Population Pyknosed Nuclei (%) [3]: 30%
Population Tubulin-Different-Phenotype (%) [3]: 80%
Total Cell Count [3]: 249
Population Apoptotic (%) [4]: 75%
Population Healthy Nuclei (%) [4]: 67%
Population Hoechst High Intensity Objects (%) [4]: 41%
Population Membrane Permeable-Phenotype (%) [4]: 10%
Population Mitochondria Different-Phenotype (%) [4]: 85%
Population Mitotic Cells (%) [4]: 25%
Population Normal (%) [4]: 58%
Population Pyknosed Nuclei (%) [4]: 18%
Population Tubulin-Different-Phenotype (%) [4]: 72%
Total Cell Count [4]: 224
Population Apoptotic (%) [5]: 91%
Population Fragmented Nuclei (%) [5]: 10%
Population Healthy Nuclei (%) [5]: 66%
Population Hoechst High Intensity Objects (%) [5]: 14%
Population Membrane Permeable-Phenotype (%) [5]: 0%
Population Mitochondria Different-Phenotype (%) [5]: 80%
Population Mitotic Cells (%) [5]: 8%
Population Normal (%) [5]: 85%
Population Pyknosed Nuclei (%) [5]: 22%
Population Tubulin-Different-Phenotype (%) [5]: 61%
Total Cell Count [5]: 228
Population Apoptotic (%) [6]: 77%
Population Fragmented Nuclei (%) [6]: 13%
Population Healthy Nuclei (%) [6]: 76%
Population Hoechst High Intensity Objects (%) [6]: 15%
Population Mitochondria Different-Phenotype (%) [6]: 86%
Population Mitotic Cells (%) [6]: 22%
Population Normal (%) [6]: 84%
Population Pyknosed Nuclei (%) [6]: 10%
Total Cell Count [6]: 202
Population Apoptotic (%) [7]: 71%
Population Fragmented Nuclei (%) [7]: 16%
Population Healthy Nuclei (%) [7]: 44%
Population Hoechst High Intensity Objects (%) [7]: 41%
Population Membrane Permeable-Phenotype (%) [7]: 0%
Population Mitochondria Different-Phenotype (%) [7]: 85%
Population Mitotic Cells (%) [7]: 28%
Population Normal (%) [7]: 58%
Population Pyknosed Nuclei (%) [7]: 38%
Population Tubulin-Different-Phenotype (%) [7]: 88%
Total Cell Count [7]: 237
Population Apoptotic (%) [8]: 78%
Population Fragmented Nuclei (%) [8]: 15%
Population Healthy Nuclei (%) [8]: 54%
Population Hoechst High Intensity Objects (%) [8]: 45%
Population Membrane Permeable-Phenotype (%) [8]: 3%
Population Mitochondria Different-Phenotype (%) [8]: 91%
Population Mitotic Cells (%) [8]: 21%
Population Normal (%) [8]: 54%
Population Pyknosed Nuclei (%) [8]: 29%
Population Tubulin-Different-Phenotype (%) [8]: 82%
Total Cell Count [8]: 207
Population Apoptotic (%) [9]: 82%
Population Fragmented Nuclei (%) [9]: 12%
Population Healthy Nuclei (%) [9]: 51%
Population Hoechst High Intensity Objects (%) [9]: 18%
Population Membrane Permeable-Phenotype (%) [9]: 1%
Population Mitochondria Different-Phenotype (%) [9]: 88%
Population Mitotic Cells (%) [9]: 17%
Population Normal (%) [9]: 81%
Population Pyknosed Nuclei (%) [9]: 35%
Population Tubulin-Different-Phenotype (%) [9]: 68%
Total Cell Count [9]: 232
Population Apoptotic (%) [10]: 61%
Population Fragmented Nuclei (%) [10]: 17%
Population Healthy Nuclei (%) [10]: 65%
Population Hoechst High Intensity Objects (%) [10]: 21%
Population Membrane Permeable-Phenotype (%) [10]: 0%
Population Mitochondria Different-Phenotype (%) [10]: 84%
Population Mitotic Cells (%) [10]: 38%
Population Normal (%) [10]: 78%
Population Pyknosed Nuclei (%) [10]: 17%
Population Tubulin-Different-Phenotype (%) [10]: 59%
Total Cell Count [10]: 193
Population Apoptotic (%) [11]: 71%
Population Fragmented Nuclei (%) [11]: 16%
Population Healthy Nuclei (%) [11]: 46%
Population Hoechst High Intensity Objects (%) [11]: 57%
Population Membrane Permeable-Phenotype (%) [11]: 1%
Population Mitochondria Different-Phenotype (%) [11]: 78%
Population Mitotic Cells (%) [11]: 28%
Population Normal (%) [11]: 42%
Population Pyknosed Nuclei (%) [11]: 37%
Population Tubulin-Different-Phenotype (%) [11]: 76%
Total Cell Count [11]: 262
Population Apoptotic (%) [12]: 83%
Population Fragmented Nuclei (%) [12]: 25%
Population Hoechst High Intensity Objects (%) [12]: 56%
Population Membrane Permeable-Phenotype (%) [12]: 8%
Population Mitochondria Different-Phenotype (%) [12]: 85%
Population Mitotic Cells (%) [12]: 16%
Population Normal (%) [12]: 43%
Population Pyknosed Nuclei (%) [12]: 28%
Population Tubulin-Different-Phenotype (%) [12]: 79%
Total Cell Count [12]: 238

C[C@@H]1CC(=O)Nc2cccc(-c3ccc4c(c3)c(-c3cnn(C)c3)nn4C)c2N1
Population Apoptotic (%) [1]: 36%
Population Fragmented Nuclei (%) [1]: 7%
Population Healthy Nuclei (%) [1]: 76%
Population Hoechst High Intensity Objects (%) [1]: 7%
Population Membrane Permeable-Phenotype (%) [1]: 0%
Population Mitochondria Different-Phenotype (%) [1]: 51%
Population Mitotic Cells (%) [1]: 63%
Population Normal (%) [1]: 92%
Population Pyknosed Nuclei (%) [1]: 16%
Population Tubulin-Different-Phenotype (%) [1]: 39%
Total Cell Count [1]: 305
Population Apoptotic (%) [2]: 60%
Population Fragmented Nuclei (%) [2]: 5%
Population Healthy Nuclei (%) [2]: 77%
Population Mitochondria Different-Phenotype (%) [2]: 65%
Population Mitotic Cells (%) [2]: 39%
Population Tubulin-Different-Phenotype (%) [2]: 26%
Total Cell Count [2]: 349
Population Apoptotic (%) [3]: 49%
Population Fragmented Nuclei (%) [3]: 8%
Population Healthy Nuclei (%) [3]: 74%
Population Hoechst High Intensity Objects (%) [3]: 5%
Population Membrane Permeable-Phenotype (%) [3]: 0%
Population Mitochondria Different-Phenotype (%) [3]: 72%
Population Mitotic Cells (%) [3]: 50%
Population Normal (%) [3]: 94%
Population Pyknosed Nuclei (%) [3]: 17%
Population Tubulin-Different-Phenotype (%) [3]: 62%
Total Cell Count [3]: 384
Population Apoptotic (%) [4]: 38%
Population Fragmented Nuclei (%) [4]: 5%
Population Healthy Nuclei (%) [4]: 77%
Population Hoechst High Intensity Objects (%) [4]: 12%
Population Mitochondria Different-Phenotype (%) [4]: 86%
Population Mitotic Cells (%) [4]: 62%
Population Normal (%) [4]: 87%
Population Pyknosed Nuclei (%) [4]: 16%
Population Tubulin-Different-Phenotype (%) [4]: 56%
Total Cell Count [4]: 345
Population Apoptotic (%) [5]: 38%
Population Fragmented Nuclei (%) [5]: 10%
Population Healthy Nuclei (%) [5]: 74%
Population Hoechst High Intensity Objects (%) [5]: 7%
Population Membrane Permeable-Phenotype (%) [5]: 0%
Population Mitochondria Different-Phenotype (%) [5]: 37%
Population Mitotic Cells (%) [5]: 61%
Population Normal (%) [5]: 92%
Population Pyknosed Nuclei (%) [5]: 14%
Population Tubulin-Different-Phenotype (%) [5]: 20%
Total Cell Count [5]: 395
Population Apoptotic (%) [6]: 50%
Population Fragmented Nuclei (%) [6]: 8%
Population Healthy Nuclei (%) [6]: 79%
Population Hoechst High Intensity Objects (%) [6]: 6%
Population Mitochondria Different-Phenotype (%) [6]: 48%
Population Mitotic Cells (%) [6]: 50%
Population Normal (%) [6]: 93%
Population Pyknosed Nuclei (%) [6]: 11%
Population Tubulin-Different-Phenotype (%) [6]: 16%
Total Cell Count [6]: 422
Population Apoptotic (%) [7]: 43%
Population Fragmented Nuclei (%) [7]: 9%
Population Healthy Nuclei (%) [7]: 76%
Population Hoechst High Intensity Objects (%) [7]: 2%
Population Membrane Permeable-Phenotype (%) [7]: 0%
Population Mitochondria Different-Phenotype (%) [7]: 62%
Population Mitotic Cells (%) [7]: 56%
Population Normal (%) [7]: 97%
Population Pyknosed Nuclei (%) [7]: 13%
Population Tubulin-Different-Phenotype (%) [7]: 37%
Total Cell Count [7]: 472
Population Apoptotic (%) [8]: 57%
Population Fragmented Nuclei (%) [8]: 8%
Population Healthy Nuclei (%) [8]: 72%
Population Hoechst High Intensity Objects (%) [8]: 5%
Population Mitochondria Different-Phenotype (%) [8]: 68%
Population Mitotic Cells (%) [8]: 42%
Population Normal (%) [8]: 94%
Population Pyknosed Nuclei (%) [8]: 19%
Population Tubulin-Different-Phenotype (%) [8]: 28%
Total Cell Count [8]: 381
Population Apoptotic (%) [9]: 33%
Population Fragmented Nuclei (%) [9]: 11%
Population Healthy Nuclei (%) [9]: 80%
Population Hoechst High Intensity Objects (%) [9]: 1%
Population Membrane Permeable-Phenotype (%) [9]: 0%
Population Mitochondria Different-Phenotype (%) [9]: 23%
Population Mitotic Cells (%) [9]: 66%
Population Normal (%) [9]: 98%
Population Pyknosed Nuclei (%) [9]: 7%
Population Tubulin-Different-Phenotype (%) [9]: 13%
Total Cell Count [9]: 627
Population Apoptotic (%) [10]: 30%
Population Fragmented Nuclei (%) [10]: 9%
Population Healthy Nuclei (%) [10]: 81%
Population Hoechst High Intensity Objects (%) [10]: 2%
Population Mitochondria Different-Phenotype (%) [10]: 30%
Population Mitotic Cells (%) [10]: 69%
Population Normal (%) [10]: 97%
Population Pyknosed Nuclei (%) [10]: 9%
Total Cell Count [10]: 593
Population Apoptotic (%) [11]: 43%
Population Fragmented Nuclei (%) [11]: 13%
Population Healthy Nuclei (%) [11]: 80%
Population Hoechst High Intensity Objects (%) [11]: 4%
Population Membrane Permeable-Phenotype (%) [11]: 0%
Population Mitochondria Different-Phenotype (%) [11]: 44%
Population Mitotic Cells (%) [11]: 56%
Population Normal (%) [11]: 95%
Population Pyknosed Nuclei (%) [11]: 6%
Population Tubulin-Different-Phenotype (%) [11]: 16%
Total Cell Count [11]: 636
Population Apoptotic (%) [12]: 42%
Population Fragmented Nuclei (%) [12]: 12%
Population Healthy Nuclei (%) [12]: 78%
Population Hoechst High Intensity Objects (%) [12]: 2%
Population Mitochondria Different-Phenotype (%) [12]: 53%
Population Mitotic Cells (%) [12]: 57%
Population Normal (%) [12]: 97%
Population Pyknosed Nuclei (%) [12]: 9%
Population Tubulin-Different-Phenotype (%) [12]: 20%
Total Cell Count [12]: 521

— ChEMBL document CHEMBL5058577, “EUbOPEN Chemogenomics Library 2 (Multiplex)” (2022)
